Our source for the IC50, Activity and Emax values is ChEMBL document CHEMBL4814013, “Scaffold repurposing of fendiline: Identification of potent KRAS plasma membrane localization inhibitors” (Eur J Med Chem, 2021).

Molecules are shown by their SMILES. Active and inactive are the calls of the source. The calls are words filed in the database; no cut-off is given here.

Assay [1] is described as follows: Inhibition of ASM in dog MDCK cells co-expressing recombinant full length mGFP-tagged KRAS G12V mutant and mCherry-CAAX assessed as reduction in plasma membrane localization of KRAS mutant incubated for 48 hrs by confocal microscopic analysis. It counts as cell membranes, Canis lupus familiaris. Put shortly:
(§1)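 MDCK cells stably co-expressing mGFP-KRAS G12V or mGFP-LactC2 with mCherry-CAAX (HRAS 179–189 C181S/C184S) grown on coverslips in DMEM/10% FBS. Treated 48 h with 0.1% DMSO or graded drug, fixed in 4% paraformaldehyde, then quantitative confocal imaging. Mislocalization scored as the Manders fraction of mCherry-CAAX co-localizing with the GFP probe. IC50 and Emax from three independent experiments.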

Assay [2] has as its system MDCK. Description: Cytotoxicity against dog MDCK cells at 30 uM. It counts as functional, cell-based. The settings on record: Canis lupus familiaris.
Assay [3] deals with MDCK. Description: Inhibition of ASM in dog MDCK cells co-expressing recombinant full length mGFP-tagged KRAS G12V mutant and mCherry-CAAX assessed as reduction in plasma membrane localization of KRAS mutant incubated for 48 hrs by confocal microscopic analysis relative to control. It counts as cell membranes. The settings on record: Canis lupus familiaris. The method, boiled down:
as §1

With `COc1ccc([C@@H](C)N(CC=C(c2ccccc2)c2ccccc2)CCN2CCOCC2)cc1`, in assay [1], the IC50 came to 4.4 µM. Moreover, the result with MDCK [2] was inactive. In addition, the Emax in the assay on MDCK [3] came out at 0.86.
As for `C=CCN(CC=C(c1ccccc1)c1ccccc1)[C@H](C)c1ccc(OC)cc1`, the IC50 in assay [1] was 13 µM. The outcome in the assay on MDCK [2] was inactive. Moreover, the Emax in the assay with MDCK [3] was determined as 0.47.
With `C=CCN(CCN1CCN(C)CC1)[C@H](C)c1ccc(OC)cc1`, the IC50 in assay [1] came out at 59.3 µM. Also, the outcome in the assay on MDCK [2] was inactive. Besides, the Emax in the assay with MDCK [3] was 0.76.
For the compound `COc1ccc([C@@H](C)N(CC=C(c2ccccc2)c2ccccc2)CCN2CCNC(=O)C2)cc1`, the IC50 in assay [1] amounted to 7.7 µM. In addition, the result with MDCK [2] was inactive. In the assay with MDCK [3], the Emax stood at 0.81.
On to `COc1ccc([C@@H](C)N(CC=C(c2ccccc2)c2ccccc2)CCCCN2CCN(C)CC2)cc1`, for which the result in the assay on MDCK [2] was Active. Besides, the Emax in the assay with MDCK [3] is 0.81.
With `COc1ccc([C@@H](C)N(CC=C(c2ccccc2)c2ccccc2)CCN(C)C)cc1`, in assay [1], the IC50 came to 11.2 µM. For the same compound, the outcome with MDCK [2] was Active. Moreover, the Emax with MDCK [3] is 0.66.
Turning to `C[C@H](c1ccc(Cl)cc1)N(CC=C(c1ccccc1)c1ccccc1)CCN1CCN(C)CC1`, in assay [1], the IC50 amounted to 3.8 µM. Besides, in the assay with MDCK [2], the outcome was Active. The Emax with MDCK [3] came out at 0.7.
As for `CCN(CC=C(c1ccccc1)c1ccccc1)[C@H](C)c1ccc(OC)cc1`, in assay [1], the IC50 was 10.6 µM. The result with MDCK [2] was inactive. Moreover, the Emax in the assay on MDCK [3] came to 0.84.
On to `COc1ccc([C@@H](C)N(CC=C(c2ccccc2)c2ccccc2)CCN2CCNCC2)cc1`, for which, in assay [1], the IC50 worked out at 1.3 µM. Besides, the outcome in the assay with MDCK [2] was Active. In the assay with MDCK [3], the Emax was 0.86.
With `COc1ccccc1[C@@H](C)N(CC=C(c1ccccc1)c1ccccc1)CCN1CCN(C)CC1`, the IC50 in assay [1] is 3.8 µM. The outcome in the assay on MDCK [2] was Active. In addition, the Emax in the assay with MDCK [3] amounted to 0.86.
On to `COc1cccc([C@@H](C)N(CC=C(c2ccccc2)c2ccccc2)CCN2CCN(C)CC2)c1`, for which the half-maximal inhibitory concentration (IC50) in assay [1] is 2.8 µM. Also, the result with MDCK [2] was Active. The Emax in the assay with MDCK [3] worked out at 0.75.
In the case of `C[C@H](c1ccc(F)cc1)N(CC=C(c1ccccc1)c1ccccc1)CCN1CCN(C)CC1`, in assay [1], the IC50 amounted to 1.5 µM. Further, the outcome in the assay on MDCK [2] was Active. In addition, in the assay on MDCK [3], the Emax came to 0.83.
Turning to `COc1ccc([C@@H](C)N(C)CC=C(c2ccccc2)c2ccccc2)cc1`, the IC50 in assay [1] was determined as 3.3 µM. Besides, the outcome in the assay with MDCK [2] was inactive. Further, the Emax with MDCK [3] worked out at 0.75.
For the compound `COc1ccc([C@H](C)N(CC=C(c2ccccc2)c2ccccc2)CCN2CCN(C)CC2)cc1`, the IC50 in assay [1] came out at 1.2 µM. Also, the result in the assay with MDCK [2] was Active. The Emax in the assay on MDCK [3] worked out at 0.83.
With `COc1ccc([C@@H](C)N(CC=C(c2ccccc2)c2ccccc2)CCN2CCCCC2)cc1`, the IC50 in assay [1] was determined as 0.6 µM. In the assay with MDCK [2], the result was Active. In the assay on MDCK [3], the Emax came to 0.83.
On to `COc1ccc([C@@H](C)N(CC=C(c2ccccc2)c2ccccc2)CCN2CCC2)cc1`, for which, in assay [1], the IC50 amounted to 0.5 µM. In the assay on MDCK [2], the result was Active. Further, the Emax with MDCK [3] came to 0.69.
Consider `C[C@H](c1ccc([N+](=O)[O-])cc1)N(CC=C(c1ccccc1)c1ccccc1)CCN1CCN(C)CC1`, for which the concentration for half-maximal inhibition (IC50) in assay [1] turned out to be 5.2 µM. The outcome with MDCK [2] was Active. In addition, the Emax in the assay with MDCK [3] came to 0.62.
Regarding `COc1ccc([C@@H](C)N(CC=C(c2ccccc2)c2ccccc2)CC(=O)N2CCN(C)CC2)cc1`, in assay [1], the IC50 was found to be 1.1 µM. In addition, the result in the assay with MDCK [2] was inactive. Further, the Emax in the assay on MDCK [3] was found to be 0.73.
In the same order, the values of `COc1ccc([C@@H](C)N(C/C=C/c2ccccc2)CCN2CCN(C)CC2)cc1` are 14.8 µM, “inactive” and 0.84.
In the case of `CCN(CC)CCN(CC=C(c1ccccc1)c1ccccc1)[C@H](C)c1ccc(OC)cc1`, the result in the assay on MDCK [2] was Active. Moreover, the Emax in the assay on MDCK [3] was 0.89.

One may read the IC50 as the concentration that inhibits the measured activity by half.
